Experimental data reported in ChEMBL document CHEMBL4261642, “Design, synthesis, and ex vivo evaluation of a selective inhibitor for retinaldehyde dehydrogenase enzymes” (Bioorg Med Chem, 2018).

Experiments:
[1] = target: T1, Retinal dehydrogenase 2 (Gallus gallus) (UniProt O93344); test: Inhibition of N-terminal His6-tagged recombinant chick RALDH2 expressed in Escherichia coli BL21(DE3) cells at 25 nM using RAL as substrate assessed as remaining activity preincubated for 20 mins followed by compound washout by ultrafiltration and subsequent addition of substrate and measured after 30 mins in presence of NADH by fluorescence assay (reference value: 100.0 +/- 11.57%)
T1 sequence (whole entry): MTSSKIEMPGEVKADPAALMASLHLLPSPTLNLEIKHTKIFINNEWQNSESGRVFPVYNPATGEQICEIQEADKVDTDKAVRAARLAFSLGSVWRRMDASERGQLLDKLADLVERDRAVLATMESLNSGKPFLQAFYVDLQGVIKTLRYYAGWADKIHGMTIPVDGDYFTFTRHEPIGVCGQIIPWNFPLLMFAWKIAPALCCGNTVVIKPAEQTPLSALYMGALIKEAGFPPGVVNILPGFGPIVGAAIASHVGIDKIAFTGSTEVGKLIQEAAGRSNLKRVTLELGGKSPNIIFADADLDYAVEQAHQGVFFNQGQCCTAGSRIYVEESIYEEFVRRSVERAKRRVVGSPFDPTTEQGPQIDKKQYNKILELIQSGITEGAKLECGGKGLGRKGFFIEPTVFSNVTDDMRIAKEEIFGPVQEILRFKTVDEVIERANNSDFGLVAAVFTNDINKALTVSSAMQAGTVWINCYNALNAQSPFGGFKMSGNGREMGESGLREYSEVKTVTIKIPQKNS
How it was run: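 Chick RALDH2 (91 nM) pre-incubated 20 min with 0–50 nM inhibitor. Unbound inhibitor removed by ultrafiltration before adding 250 μM retinaldehyde and 4 mM NAD+, 30 min at 37°C. NADH measured fluorimetrically. Activity expressed as % of vehicle. Triplicates; one-way ANOVA with Bonferroni test.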

[2] = target: T1, Retinal dehydrogenase 2 (Gallus gallus); test: Inhibition of RALDH2 in living intact choroid isolated from 4 day recovering chick eyes assessed as inhibition of ATRA synthesis at 1 uM after 24 hrs in presence of […]
Retinal dehydrogenase 2 [3] = target: T2, Retinal dehydrogenase 2 (Homo sapiens, UniProt O94788); test: Inhibition of N-terminal His6-tagged recombinant human RALDH2 using RAL as substrate preincubated for 20 mins followed by substrate addition and measured after 30 mins in presence of NADH by fluorescence assay
T2 sequence (O94788 whole entry): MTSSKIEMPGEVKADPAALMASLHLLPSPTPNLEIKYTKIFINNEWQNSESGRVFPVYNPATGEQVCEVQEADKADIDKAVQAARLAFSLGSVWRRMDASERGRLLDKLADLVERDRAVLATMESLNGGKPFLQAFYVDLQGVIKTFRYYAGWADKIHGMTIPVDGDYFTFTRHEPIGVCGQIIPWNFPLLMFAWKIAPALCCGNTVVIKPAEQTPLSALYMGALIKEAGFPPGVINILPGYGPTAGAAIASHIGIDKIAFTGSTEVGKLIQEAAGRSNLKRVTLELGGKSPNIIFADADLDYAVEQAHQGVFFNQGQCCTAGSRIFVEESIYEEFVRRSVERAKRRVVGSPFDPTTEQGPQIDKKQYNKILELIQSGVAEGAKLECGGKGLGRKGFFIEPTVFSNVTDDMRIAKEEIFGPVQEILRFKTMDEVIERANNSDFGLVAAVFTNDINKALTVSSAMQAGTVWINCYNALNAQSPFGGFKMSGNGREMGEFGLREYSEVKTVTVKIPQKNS
How it was run: (§1)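 Purified His-tagged recombinant enzyme in dialysis buffer with 2 mM DTT. Amounts were chick RALDH1 2 μg (0.358 μM), chick RALDH2 0.5 μg (0.091 μM), chick RALDH3 2 μg (0.355 μM) and human RALDH2 1 μg (0.176 μM). Enzyme pre-incubated 20 min at 37°C with 0–10 μM inhibitor in DMSO. Reaction started with final 4 mM NAD+ in pyrophosphate pH 8.2 buffer plus 250 μM retinaldehyde, 30 min at 37°C. NADH read fluorimetrically (Ex/Em 540/590) against a standard curve. Triplicates, 3–5 experiments.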

Retinal dehydrogenase 2 [4] = target: T2, Retinal dehydrogenase 2; test: Inhibition of N-terminal His6-tagged recombinant human RALDH2 using RAL as substrate measured after 30 mins in presence of NADH by Morrison's plot analysis
How it was run: (§2)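 Ki obtained by fitting the Morrison tight-binding equation to the 20-min pre-incubation retinaldehyde/NADH fluorescence inhibition data. Inputs were enzyme concentration (RALDH1 0.358, RALDH2 0.091, RALDH3 0.355, hRALDH2 0.176 μM), substrate concentration and Km. Triplicates from 3–5 independent experiments.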

Gallus gallus = species: Gallus gallus; test: Inhibition of N-terminal His6-tagged recombinant chick RALDH3 expressed in Escherichia coli BL21(DE3) cells at 100 nM using RAL as substrate assessed as Km preincubated for 20 mins followed by substrate addition and measured after 30 mins in presence of NADH by fluorescence assay (reference value: 84.45 +/- 30.99 microM)
[5] = Inhibition of N-terminal His6-tagged recombinant chick RALDH3 expressed in Escherichia coli BL21(DE3) cells using RAL as substrate measured after 30 mins in presence of NADH by Morrison's plot analysis; design: species or system Gallus gallus; how it was run: as §2
[6] = target: T3, Aldehyde dehydrogenase 1A1 (Gallus gallus, UniProt P27463); test: Inhibition of N-terminal His6-tagged recombinant chick RALDH1 expressed in Escherichia coli BL21(DE3) cells using RAL as substrate preincubated for 20 mins followed by substrate addition and measured after 30 mins in presence of NADH by fluorescence assay; how it was run: as §1
T3 sequence (P27463 whole entry): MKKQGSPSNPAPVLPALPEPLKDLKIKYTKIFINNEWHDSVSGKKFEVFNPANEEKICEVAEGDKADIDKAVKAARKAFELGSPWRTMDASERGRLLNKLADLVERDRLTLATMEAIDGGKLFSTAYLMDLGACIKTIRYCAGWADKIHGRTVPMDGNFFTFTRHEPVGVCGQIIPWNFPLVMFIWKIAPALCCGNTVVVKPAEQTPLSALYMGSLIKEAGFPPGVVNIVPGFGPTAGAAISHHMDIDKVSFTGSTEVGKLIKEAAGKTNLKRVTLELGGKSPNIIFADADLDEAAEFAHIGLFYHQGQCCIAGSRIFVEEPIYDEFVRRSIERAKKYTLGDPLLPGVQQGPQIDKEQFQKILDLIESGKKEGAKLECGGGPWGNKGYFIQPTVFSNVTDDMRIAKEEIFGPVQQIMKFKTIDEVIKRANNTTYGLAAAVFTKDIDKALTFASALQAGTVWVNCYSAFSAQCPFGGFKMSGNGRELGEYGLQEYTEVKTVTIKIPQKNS

Retinal dehydrogenase 2 [7] = target: T4, Retinal dehydrogenase 2 (Gallus gallus, UniProt O93344); test: Inhibition of chick RALDH2 expressed in doxycycline-inducible HEK293 cells assessed as inhibition of ATRA synthesis after 24 hrs in presence of […]; format: cell-based
T4 sequence (O93344 whole entry): T1 sequence (whole entry)

Retinal dehydrogenase 2 [8] = target: T4, Retinal dehydrogenase 2; test: Inhibition of RALDH2 in living intact choroid isolated from 4 day recovering chick eyes assessed as inhibition of ATRA synthesis after 24 hrs in presence of […]

Q: For `CC1=C(/C=C/C(C)=C/C=C/C(C)=C/C(=O)C(Cl)Cl)C(C)(C)CCC1`, which Activity [1] is on record?
A: 33%

Q: What about the inhibition [2] of the same molecule?
A: 42%

Q: And the IC50 (Retinal dehydrogenase 2 [3])?
A: 191 nM

Q: And the Ki (Retinal dehydrogenase 2 [4])?
A: 64.3 nM

Q: What about the Km (Gallus gallus) of the same molecule?
A: 52.7 µM

Q: And the Ki [5]?
A: 6.74 nM

Q: And the IC50 [6]?
A: 435 nM

Q: And the IC50 (Retinal dehydrogenase 2 [7])?
A: 187 nM

Q: What about the EC50 (Retinal dehydrogenase 2 [8]) of the same molecule?
A: 120 nM
